# Published values of several laboratories.
# Protocols differ between the studies behind these lines.
# Target: Ephrin type-A receptor 4 (EPHA4, Homo sapiens, UniProt P54764)
SMILES,read-out,technique,tested at,remaining binding
COc1ccnn2ncc(-c3ccnc(N(C)C)n3)c12,binding,,1 µM,95%
NS(=O)(=O)c1cc(NC(=O)Cc2ccccc2)ccc1Oc1cccc(Cl)c1,cell-free assay,competition with immobilised ligand,1 µM,97%
CNC(=O)[C@@H]1CC[C@@H](n2c(-c3ccc4cnccc4c3)nc3ccc(C(=O)NCc4cccc(C(N)=O)c4)cc32)C1,binding,competition with immobilised ligand,1 µM,98%
Cc1cnn2ncc(-c3ccnc(N(C)C)n3)c2c1,binding,,1 µM,96%
O=C(c1ccc(Nc2ncc(Cl)c(-c3cc4ccccc4s3)n2)cc1)N1CCC(N2CCCC2)CC1,binding,competition with immobilised ligand,1 µM,65%
O=c1nc(-c2ccccn2)sc2ccccc12,cell-free assay,competition with immobilised ligand,1 µM,100%
Nc1ncc2c(n1)-c1c([nH]c3ccc(C#CC4CC4)cc13)CCCC2,binding,competition with immobilised ligand,1 µM,100%
COc1ncc2cc3ccccc3nc2c1C#N,cell-free assay,competition with immobilised ligand,5 µM,100%
Cc1cnc(Nc2ccc(C(=O)N3CCC(N4CCCC4)CC3)cc2)nc1-c1cc2ccccc2s1,binding,competition with immobilised ligand,1 µM,57%
O=C(Nc1ccc(Oc2ccc(F)cc2)cc1)N1CCc2ncccc2[C@H]1c1ccc(F)cc1,cell-free assay,competition with immobilised ligand,1 µM,100%
C=CC(=O)N1CCC(C(=O)NCC(=O)N2CCN(c3nc(-c4cnc(N)nc4C(F)F)nc(N4CCOCC4)n3)CC2)CC1,binding,competition with immobilised ligand,1 µM,94%
O=C(NCCCN1CCOCC1)c1ccc(Nc2ncc(Cl)c(-c3ccc(Cl)s3)n2)cc1,binding,competition with immobilised ligand,1 µM,89%
C[C@@H]1CN(c2cc(-c3n[nH]c4ccc(OC5(C)CC5)cc34)ncn2)C[C@H](C)O1,cell-free assay,competition with immobilised ligand,0.1 µM,89%
O=C(Nc1c[nH]nc1C(=O)NC1CCNCC1)c1cc(F)cc(F)c1,binding,competition with immobilised ligand,1 µM,100%
CN(C)c1ncc(F)c(-c2cnn3ncccc23)n1,binding,,1 µM,100%
O=C1NC(c2ccccn2)Sc2ccccc21 (stereo not shown),cell-free assay,competition with immobilised ligand,1 µM,89%
C[C@@H]1CCN(c2nccc(-c3cnn4ncccc34)n2)C1,binding,,1 µM,100%
O=C(NCc1ncc(C(F)(F)F)cc1Cl)c1ccc2c(c1)C1(CCS(=O)(=O)CC1)[C@H](C1CC1)N2S(=O)(=O)c1ccc(F)cc1,cell-free assay,competition with immobilised ligand,1 µM,100%
CN(C)c1nccc(-c2cnc3ncccn23)n1,binding,,1 µM,100%
FC(F)(F)Oc1cccc(-c2cnc3ccc(-c4ccncc4)nn23)c1,cell-free assay,competition with immobilised ligand,5 µM,92%
N[C@H]1CCN(c2nccc(-c3cnn4ncccc34)n2)C1,binding,,1 µM,100%
COc1cnc(Nc2cccc(S(N)(=O)=O)c2)nc1N1CCN(c2ccccc2)C(=O)C1,binding,competition with immobilised ligand,1 µM,100%
